Measurements pooled from the literature.
Each line is one published result; the experiments were not run side by side.
Target: Tyrosine-protein kinase ITK/TSK (ITK, Homo sapiens, UniProt Q08881)
Residues used in one study (Q08881 1-620): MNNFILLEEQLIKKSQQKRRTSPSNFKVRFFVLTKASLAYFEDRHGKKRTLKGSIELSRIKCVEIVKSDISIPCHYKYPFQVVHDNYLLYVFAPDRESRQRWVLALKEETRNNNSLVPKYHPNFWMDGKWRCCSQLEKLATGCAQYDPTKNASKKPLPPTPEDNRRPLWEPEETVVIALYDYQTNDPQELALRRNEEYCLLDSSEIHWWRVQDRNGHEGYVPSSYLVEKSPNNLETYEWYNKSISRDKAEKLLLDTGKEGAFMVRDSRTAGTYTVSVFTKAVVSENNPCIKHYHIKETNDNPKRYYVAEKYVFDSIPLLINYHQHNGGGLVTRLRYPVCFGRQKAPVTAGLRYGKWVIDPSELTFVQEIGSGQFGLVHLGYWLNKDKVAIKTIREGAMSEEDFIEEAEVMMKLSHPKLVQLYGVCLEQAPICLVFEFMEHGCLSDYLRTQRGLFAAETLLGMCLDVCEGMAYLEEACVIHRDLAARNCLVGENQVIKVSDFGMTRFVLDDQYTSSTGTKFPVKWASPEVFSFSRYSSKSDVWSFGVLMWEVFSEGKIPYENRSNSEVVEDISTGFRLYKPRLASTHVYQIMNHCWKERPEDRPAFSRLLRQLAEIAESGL

SMILES	assay	conditions	remaining binding [%]
c1cncc(-c2cccc(Nc3nccc(NC4CCCCC4)n3)c2)c1	binding, competition with immobilised ligand	10 µM	80
COc1cc(-c2cn(C3CCc4c(F)cccc4N(CC(F)(F)F)C3=O)nn2)ccc1-n1cnc(C)c1 (centres unmarked)	cell-free assay, competition with immobilised ligand	1 µM	100
COc1ncc2cc3ccccc3nc2c1C#N	cell-free assay, competition with immobilised ligand	5 µM	97
CN(C)c1nccc(-c2cnn3ncccc23)n1	binding	1 µM	100
Cc1nccc(COC(=O)N2C[C@@H]3[C@@H](CNC(=O)c4ccc5[nH]nnc5c4)[C@@H]3C2)n1	cell-free assay, competition with immobilised ligand	1 µM	100
O=C(NCCCN1CCOCC1)c1ccc(Nc2nccc(-c3cc4ccccc4s3)n2)cc1	binding, competition with immobilised ligand	1 µM	100
O=C(Nc1cccnn1)N1CC(C/C=C/c2cncc(Oc3ccc(C(F)(F)F)cn3)n2)C1	cell-free assay, competition with immobilised ligand	1 µM	100
C[C@H]1CCN(c2nccc(-c3cnn4ncccc34)n2)C1	binding	1 µM	93
O=C(c1ccc(Nc2ncc(Cl)c(-c3cc4ccccc4s3)n2)cc1)N1CCC(N2CCCC2)CC1	binding, competition with immobilised ligand	1 µM	50
CN(CCCC(F)(F)F)c1nccc(-c2cnn3ncccc23)n1	binding	1 µM	95
O=C(Nc1c[nH]nc1C(=O)NC1CCNCC1)c1cc(F)cc(F)c1	binding, competition with immobilised ligand	1 µM	100
CCC(=N\O)/C(C)=C/c1ccc(F)cc1	cell-free assay, competition with immobilised ligand	1 µM	90
N[C@@H]1CCN(c2nccc(-c3cnn4ncccc34)n2)C1	binding	1 µM	93
Cc1cnc(Nc2ccc(C(=O)N3CCC(N4CCCC4)CC3)cc2)nc1-c1cc2ccccc2s1	binding, competition with immobilised ligand	1 µM	59
COc1cnc(Nc2cccc(S(N)(=O)=O)c2)nc1N1CCN(c2ccccc2)CC1	binding, competition with immobilised ligand	1 µM	95
CN(c1nccc(-c2cnn3ncccc23)n1)C1CC1	binding	1 µM	100
CN1CCN(c2cnc3c(C4CCN(C(=O)c5ccc(OC(F)(F)F)cc5N)CC4)ncnc3c2)CC1	cell-free assay, competition with immobilised ligand	1 µM	100
CCN1CCN(Cc2ccc(C(=O)Nc3ccc(C)c(Oc4ccc5c(c4)CC(=O)N5)c3)cc2C(F)(F)F)CC1	binding, competition with immobilised ligand	1 µM	72
O=C(O)[C@H]1[C@H](Cn2nnc3ccccc3c2=O)CC[C@@H]1C(=O)c1ccc(OCCC2CCOCC2)cc1	cell-free assay, competition with immobilised ligand	1 µM	100
CN(C)c1nccc(-c2cnc3ncccn23)n1	binding	1 µM	88
